In the library only some 3.7% were active in any assay of this set; here they are far more common.
Myeloid diff 2 – induction of myeloid progenitor differentiation, primary screen, cell-based, flow cytometry, MLPCN library. ER-HoxA9 myeloid progenitors, lysozyme-GFP differentiation. calls only at 10 µM. 360,000 compounds, 1% hits;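 active means normalized GFP-positive differentiation at or above the plate's own cutoff, the solvent-only control mean plus 3 SD; inconclusive means no clear call, values can overlap the other calls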;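 further: cells exposed to compound for four days before flow analysis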
Exocytosis inh – LAMP-1 surface exposure blockers, TALL-104 cells – cell-based, flow cytometry, MLPCN library, primary screen | TALL-104 LAMP-1 surface exposure; cells stimulated with thapsigargin and PMA | 360,000 compounds, 0.66% hits | inhibition, % at 10 µM;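 active means inhibition above about 55%, limit read from the data; inconclusive means no clear call, values can overlap the other calls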
MC4R ag barr – MC4R agonists recruiting beta-arrestin, primary screen, cell-based, luminescence, agonist arm of biased-ligand search; Melanocortin receptor 4 (Homo sapiens), P32245; U2OS MC4R beta-arrestin complementation; percent of melanotan II response, DMSO zero; activation, % at 8.9 µM; 360,000 compounds, 0.98% hits; AID 540308, 2011;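 active means activation above a per-plate cutoff, the mean activation of sample wells on that plate plus 3 SD, cut at about 8% in these data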
Target sequence (P32245 whole entry, looked up): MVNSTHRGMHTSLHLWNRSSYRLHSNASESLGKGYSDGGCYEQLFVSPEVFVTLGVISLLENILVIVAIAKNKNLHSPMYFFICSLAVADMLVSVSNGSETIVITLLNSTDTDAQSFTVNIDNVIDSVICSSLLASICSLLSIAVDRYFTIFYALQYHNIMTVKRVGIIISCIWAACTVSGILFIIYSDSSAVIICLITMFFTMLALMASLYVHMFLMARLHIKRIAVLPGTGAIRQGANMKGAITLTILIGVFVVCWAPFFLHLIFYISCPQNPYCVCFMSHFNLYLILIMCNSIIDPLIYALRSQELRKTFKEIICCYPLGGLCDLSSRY
MC4R antagonist – MC4R antagonists of cAMP signaling, primary screen, cell-based, TR-FRET, antagonist arm of biased-ligand search; Melanocortin receptor 4 (Homo sapiens), P32245; MC4R-expressing cells, MTII-stimulated cAMP, LANCE TR-FRET; inhibition, % at 6.5 µM; 360,000 compounds, 0.48% hits; AID 540295, 2011;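 active means inhibition above its plate's cutoff, the mean of tested wells on that plate plus 3 SD, cut at about 29% in these data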;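 further: 0% = Melanotan II alone and 100% = Melanotan II plus saturating MCL0020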
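Material: human MC4R-expressing U2OS cells. Probe or stimulus: Melanotan II challenge. Dosing: 6.5 µM single dose. Times: 30-min compound, 1-h challenge, 1-h detection, room temperature. Technique: TR-FRET with Eu-cAMP and labeled anti-cAMP, 671 nm. Replication: singlicate.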
EBI2 block – EBI2 receptor antagonists, beta-arrestin recruitment, primary screen, cell-based, luminescence, 7a,25-OHC stimulation, uHTS | G-protein coupled receptor 183 (Homo sapiens), P32249 | 7a,25-OHC stimulated | inhibition, % at 5 µM | 360,000 compounds, 0.81% hits | AID 651636, 2012; in the data active means inhibition above about 38%;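 further: enzyme fragment complementation signal reports receptor beta-arrestin coupling in cells; 0% = agonist plus DMSO wells and 100% = wells without agonist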
cAMP nonselect – nonselective cAMP signaling inhibitors, parental cells, counter-screen for MC4R biased antagonist project, cell-based, TR-FRET, U2OS, forskolin, triplicate; shares compounds with MC4R antagonist; LANCE TR-FRET; inhibition, % at 6.5 µM; 1,600 compounds, 26% hits; AID 602193, 2012;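 active means mean inhibition over triplicates above the low-control well mean plus 3 SD, set per campaign, cut at about 13% in these data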;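 further: signal is single emission at 671 nm which falls as cellular cAMP rises; 0% = forskolin-stimulated wells and 100% = buffer without forskolin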
MC4R antag conf – MC4R cAMP antagonists, retest, confirmation, cell-based, TR-FRET; shares compounds with MC4R antagonist; MC4R-expressing cells, MTII-stimulated cAMP; inhibition, % at 6.5 µM; 1,600 compounds, 27% hits; AID 602195, 2012; in the data active means inhibition above about 29%;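 further: 0% = agonist stimulated wells alone and 100% = agonist stimulated wells plus saturating reference antagonist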
Numbers without * were called inactive.

Results for CCCCCC(=O)N1C[C@H](O)[C@@H](n2cc(-c3ccc(F)cc3)nn2)C[C@@H]1c1ccc(C)cc1 ?
Myeloid diff 2: inactive; Exocytosis inh: 5.6; MC4R ag barr: 0.4; MC4R antagonist: 6.0; EBI2 block: 19.6

Results for N#Cc1cccc(C(c2nnnn2CCc2ccccc2)N2CCN(C3CCCCC3)CC2)c1 (centres undefined) ?
Myeloid diff 2: inactive; Exocytosis inh: -3.2; MC4R ag barr: 2.1; MC4R antagonist: 28.5*; EBI2 block: -3.6; cAMP nonselect: 2.7; MC4R antag conf: 2.6

How did CCCC(=O)OC/C(O)=C(\C#N)c1nc2ccccc2[nH]1 do in these assays?
Myeloid diff 2: inactive; Exocytosis inh: 2.7; MC4R ag barr: -2.6; MC4R antagonist: 15.3; EBI2 block: -4.9

What do the screens show for `Cc1ccc(Cn2c(SCC(=O)N3CC(=O)Nc4ccccc43)nc3ccccc3c2=O)cc1`?
Myeloid diff 2: inactive; Exocytosis inh: -2.7; MC4R ag barr: -0.5; MC4R antagonist: 29.2*; EBI2 block: 12.8; cAMP nonselect: -0.6; MC4R antag conf: -4.7

What do the screens show for `Cc1ccc2c(c1)CCCN2C(=O)c1ccncc1`?
Myeloid diff 2: inactive; Exocytosis inh: -3.0; MC4R ag barr: 0.9; MC4R antagonist: 29.0*; EBI2 block: -3.8; cAMP nonselect: -4.7; MC4R antag conf: 3.9

How did COC(=O)c1sc(-c2cccs2)cc1NC(=O)/C=C/C(=O)O do in these assays?
Myeloid diff 2: inactive; Exocytosis inh: 5.8; MC4R ag barr: -2.0; MC4R antagonist: 31.7*; EBI2 block: 11.2; cAMP nonselect: 8.4; MC4R antag conf: 5.0

Results for Cc1cccc(NNC(N)=S)c1C ?
Myeloid diff 2: inactive; Exocytosis inh: -1.1; MC4R ag barr: -0.4; MC4R antagonist: 9.2; EBI2 block: -3.2

What do the screens show for `CCOC(=O)C1(C)CCCN1C(=O)c1cccc2ccccc12` (centres undefined)?
Myeloid diff 2: inactive; Exocytosis inh: 18.3; MC4R ag barr: -2.3; MC4R antagonist: 9.6; EBI2 block: -9.3

How did FC(F)(F)c1ccnc(NCc2ccc(Cl)cc2)n1 do in these assays?
Myeloid diff 2: inactive; Exocytosis inh: -6.8; MC4R ag barr: 2.2; MC4R antagonist: -10.2; EBI2 block: 6.4

How did O=C(Cc1cccc2ccccc12)N1CCN(c2ncccn2)CC1 do in these assays?
Myeloid diff 2: inactive; Exocytosis inh: -1.0; MC4R ag barr: -0.7; MC4R antagonist: 29.5*; EBI2 block: -4.1; cAMP nonselect: 1.7; MC4R antag conf: -2.1

What do the screens show for `Cc1ccc(C(C(=O)NC2CCCC2)N(C(=O)c2csnn2)c2cccc(F)c2)o1` (centres undefined)?
Myeloid diff 2: inactive; Exocytosis inh: 0.0; MC4R ag barr: -3.1; MC4R antagonist: 12.1; EBI2 block: -15.1

Results for COC(=O)c1cc(=O)n(-c2ccc(F)cc2)c(=Nc2ccc(F)cc2)s1 ?
Myeloid diff 2: inactive; Exocytosis inh: 11.9; MC4R ag barr: 0.3; MC4R antagonist: 16.6; EBI2 block: 16.2

What do the screens show for `Cc1ccc(S(=O)(=O)NC2CC2)cc1`?
Myeloid diff 2: inactive; Exocytosis inh: -3.8; MC4R ag barr: -1.8; MC4R antagonist: 4.1; EBI2 block: -12.2

How did COc1cc(NCc2ccccc2)c2ncn(C(C)C)c2c1 do in these assays?
Myeloid diff 2: inactive; Exocytosis inh: -6.1; MC4R ag barr: -1.1; MC4R antagonist: -7.7; EBI2 block: -8.1

High-throughput results: PubChem, several laboratories
